Sampled rows, rich in hits. Any-hit rate of the full collection: about 2.6%.
XiGFP reactiv: X-chromosome reactivation activator; XiGFP mouse fibroblasts, % GFP-positive cells imaging, 3 d; cells co-treated with 5-aza-dC sensitizer; scaled so ellipticine positive control = 100%; activation, % at 7.58 µM; 360,000 tested, 0.055% active;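 active = mean normalized replicate activation at least 10% and every replicate at or above 10%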;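 note: 0% = median of on-plate neutral control wells and 100% = ellipticine 6 µM median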
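Material: XiGFP fibroblasts, SV40-immortalized. Buffer or medium: DMEM plus 5-aza-dC sensitizer. Compound: single concentration per compound, delivered by pin transfer. Times: 3 days compound exposure. Controls: ellipticine 6 µM.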
SR-BI HDL uptake: mouse SR-BI HDL lipid transfer inhibition; AID 488896; ldlA[mSR-BI] CHO cells, DiI-HDL uptake fluorescence, 3 h; Q61009; 320,000 tested, 0.96% active; inhibition, % at 12.5 µM;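 active = mean replicate inhibition of at least 70% and a set share of replicates each scoring 70 or more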;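 note: 0% = median of neutral control wells and 100% = median of positive control wells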
Target sequence (Q61009 whole entry, looked up): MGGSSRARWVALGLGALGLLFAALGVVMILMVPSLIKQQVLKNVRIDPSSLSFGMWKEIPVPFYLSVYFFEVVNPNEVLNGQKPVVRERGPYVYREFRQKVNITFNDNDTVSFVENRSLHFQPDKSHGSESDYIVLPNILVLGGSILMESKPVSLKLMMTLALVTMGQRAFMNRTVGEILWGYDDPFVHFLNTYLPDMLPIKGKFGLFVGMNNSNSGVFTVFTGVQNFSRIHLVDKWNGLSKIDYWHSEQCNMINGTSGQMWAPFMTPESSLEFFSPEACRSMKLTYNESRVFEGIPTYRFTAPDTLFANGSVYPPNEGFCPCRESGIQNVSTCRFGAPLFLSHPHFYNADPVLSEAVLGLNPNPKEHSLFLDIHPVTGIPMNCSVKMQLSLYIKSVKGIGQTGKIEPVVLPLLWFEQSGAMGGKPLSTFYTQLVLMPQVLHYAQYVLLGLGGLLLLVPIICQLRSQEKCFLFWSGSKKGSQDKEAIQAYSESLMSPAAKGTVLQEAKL
PvdQ inh: P. aeruginosa PvdQ acylase inhibition; inhibition, % at 10 µM; purified PvdQ acylase, fluorescence plate reader; 340,000 tested, 0.063% active; in the data active = inhibition above about 30%, passing the limit was not always enough;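 note: 0% = vehicle neutral wells and 100% = reference inhibitor wells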
dFosB act: enhances mouse delta FosB homodimer DNA binding | AID 493131 | 340,000 tested, 0.99% active | P13346 | activation, % at 25 µM | purified delta FosB, TAMRA-CDK5 oligo fluorescence polarization; percent of positive-control signal above neutral wells;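 active = mean activation above about 17%, with every replicate also reaching it, limit read from the data, passing the limit was not always enough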
SR-BI DiI-HDL act: SR-BI HDL lipid transfer activation. activation, % at 12.5 µM. CHO ldlA[mSR-BI] cells, DiI-HDL uptake fluorescence, 3 h; 100 = double the neutral-control signal. 320,000 tested, 0.096% active;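 active = mean replicate activation of at least 60% and every replicate at or above 60%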;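 note: 0% = median plate neutral-control signal and 100% = twice that signal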
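System: LDL receptor-deficient CHO ldlA cells overexpressing murine SR-BI | Timing: 3 h uptake period with compound, 37 °C | Medium: HEPES-buffered (25 mM, pH 7.4) F12 plus 0.5% BSA | Dosing: Single-point compound dose | Signal: Bottom-read fluorescence, 550/595 nm | Read-out: Retained DiI signal reflecting DiI-HDL uptake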
Ecoli rRNA inh: selective bacterial rRNA inhibition in E. coli; E. coli WT GFP vs humanized-ribosome RFP mutants, fluorescence, 24 h; stronger effect = lower value; DMSO median 0, no signal -100; GFP signal change (wild-type ribosome), % (no concentration beside the values); 350,000 tested, 1.6% active; AID 720706;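 active = significant combined selectivity score with lowered wild-type GFP, culture density cut under 30%, mutant RFP and density less affected; inactive = any of these conditions unmet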
* hit, by the source's call; . = no result given.

SMILES | XiGFP reactiv | SR-BI HDL uptake | PvdQ inh | dFosB act | SR-BI DiI-HDL act | Ecoli rRNA inh
CC(C)Cn1c(N)c(C(=O)COC(=O)Cc2cccs2)c(=O)n(C)c1=O | 0 | -6 | -3 | -11 | 6 | .
O/N=C/c1ccc2ccccc2n1 | 0 | -82 | -10 | -5 | 82* | 10
Cn1c(=O)n(Cc2ccccc2)c2ccccc21 | . | -8 | -15 | -1 | 8 | 0
Cn1c(=O)n(Cc2ccc(Br)cc2)c2ccccc21 | 0 | 11 | -6 | -17 | -11 | -48*
Cc1cccc(CN2CCN(C3CN(Cc4cn(Cc5cccc(Cl)c5)nn4)S(=O)(=O)C3)CC2)c1 (configuration not stated) | 0 | . | . | . | . | -36*
COc1ccc(NC(=O)COC(=O)c2c3c(nc4ccccc24)CCCC3)cc1 | . | 54 | -9 | 3 | -54 | .
CCCSc1nc2sc3c(c2c(=O)n1CC)CC(C)(C)OC3 | 0 | . | 7 | -6 | . | -25
O=C(Nc1ccc2c(c1)CCC2)c1cccc(OC(F)F)c1 | 1 | . | . | . | . | -24*
O=C(NNC(=O)C1C2CCC(C2)C1C(=O)O)c1cccc(Cl)c1 (configuration not stated) | 0 | -21 | 10 | 1 | 21 | -4
O=[N+]([O-])c1ccc(NC(=S)N2CCc3ccccc32)cc1 | 0 | 27 | 1 | -2 | -27 | -19*
O=C(CN1C(=O)C2CCCCC2C1=O)Nc1cccc(C(F)(F)F)c1 (configuration not stated) | 0 | -1 | -13 | -1 | 1 | -15*
COc1ccc(Nc2nc(N3CCCC3)nc3ccccc23)c(OC)c1 | . | 36 | -8 | 39* | -36 | .
COc1cc(/C=C2\SC(=S)N(NC(=O)c3ccc(O)cc3)C2=O)ccc1O | 0 | 15 | -3 | 28* | -15 | -23
O=C(Nc1ccc2c(c1)OCCO2)c1cc2sccc2n1Cc1ccccc1 | . | 54 | -15 | -12 | -54 | .
CC(C)(CNS(C)(=O)=O)SCc1ccc(Cl)cc1 | 0 | -10 | -3 | 10 | 10 | -32*
CCOC(=O)c1c(C)[nH]c(C)c1-c1ccccc1OC | . | -26 | -5 | -6 | 26 | .
Cc1cccc(CSCC(=O)N2CCN(S(=O)(=O)c3ccccc3C#N)CC2)c1 | 0 | . | . | . | . | -16*
C=Cn1cc[n+](CC(=O)c2cc(C(C)(C)C)c(O)c(C(C)(C)C)c2)c1 | 0 | -6 | -6 | 0 | 6 | -19*
COCCN=c1scc(-c2cc(OC)c(OC)c(OC)c2)n1/N=C/c1c(C)[nH]c2ccccc12 | 0 | 92* | -4 | -9 | -92 | .
CSc1nc(Cl)cc(Nc2ccccc2N)n1 | 0 | -1 | -1 | -9 | 1 | -23*
CC(C)(CC(=O)O)CC(=O)NCc1c(Cl)cccc1Sc1ccc(Cl)cc1 | 0 | . | . | . | . | -40*
COc1ccc(OC)c(-c2csc(NC(=O)C3CSC4(C)CCC(=O)N34)n2)c1 (configuration not stated) | 0 | 82* | 3 | -6 | -82 | -1
COc1ccc(/C=C(/NC(=O)c2cccc([N+](=O)[O-])c2)C(=O)O)cc1OC | 0 | -11 | 3 | -3 | 11 | 18
OCCN(Cc1ccccc1)C(=S)Nc1ccc(Cl)cc1Cl | -1 | 21 | -9 | -5 | -21 | -35
CCCc1c(C(=O)N/N=C/c2ccc(OCc3ccccc3)c(OC)c2)nnn1-c1nonc1N | 0 | 76* | -24 | 0 | -76 | 1
SMILES | XiGFP reactiv | SR-BI HDL uptake | PvdQ inh | dFosB act | SR-BI DiI-HDL act | Ecoli rRNA inh
COC(=O)Cn1c(=NC(=O)c2cc(OC)cc(OC)c2)sc2cc(OC)ccc21 | 5 | 62 | -10 | 12 | -62 | .
CCOC(=O)c1cccc(NC(=O)/C=C/c2cccc([N+](=O)[O-])c2)c1 | . | 73* | -13 | -11 | -73 | .
O=c1ccc2cc3c([nH]c4ccc(Br)cc43)oc-2c1O | . | 88* | -33 | -11 | -88 | .
CCOc1ccc(C(=O)Nc2c3c(nn2C(C)(C)C)CSC3)cc1OCC | . | 75* | -17 | -10 | -75 | .
CCCNC(=O)N1CCN(S(=O)(=O)c2ccc(C)cc2)CC1 | . | 7 | -14 | 1 | -7 | .
CCCCN(CCCC)c1nc(-c2ccncc2)nc2ccccc12 | 0 | 51 | -6 | -6 | -51 | 3
COc1ccc(NS(=O)(=O)c2cc(NC(=O)/C=C/c3cc(OC)ccc3OC)ccc2N2CCCCC2)cc1 | . | 52 | -17 | -8 | -52 | .
COc1ccc([N+](=O)[O-])cc1NC(=S)NC(C)=O | 0 | 49 | -12 | 5 | -49 | 13
O=C(NNc1ccc([N+](=O)[O-])cn1)Nc1ccc(N=Nc2ccccc2)cc1 | 0 | 100* | -6 | -9 | -100 | -4.1*
CCOC(=O)c1c(C)[nH]c(C(=O)Nc2ccc(NC(C)=O)cc2)c1C | 0 | 61 | -1 | -1 | -61 | -27*
CN(C)CCCN(C(=O)c1ccc(Br)s1)c1nc2cc3c(cc2s1)OCCO3 | 0 | 30 | -11 | 24* | -30 | -8
CC(=O)c1cccc(NC(=O)NNC(=O)c2ccc3ccccc3c2)c1 | 0 | -22 | 3 | -2 | 22 | 3
COc1ccccc1NC(=O)CCN1C(=O)/C(=C/c2cc(OC)c(OC)c(OC)c2)SC1=S | 0 | 30 | -4 | -12 | -30 | 10
Cc1ccc(-c2ccc([C@H]3[C@@H](CO)N4CCCCN(S(=O)(=O)c5ccccc5C)C[C@@H]34)cc2)cc1 | 0 | . | . | . | . | 6
COc1ccc(N(C(=O)CSCC(=O)Nc2cc(C)on2)C(C(=O)NC2CCCCC2)c2ccc(O)c(O)c2)cc1 (configuration not stated) | 0 | -15 | -4 | -4 | 15 | -18*
COc1ccc(NC(=S)NNc2ccc([N+](=O)[O-])cc2S(=O)(=O)Nc2ccc(C)cc2C)cc1 | 0 | 77* | -3 | -9 | -77 | 2
O=C(C[C@H]1CC[C@H](NC(=O)c2cccc(F)c2)[C@H](CO)O1)NCc1ccccc1 | 0 | . | . | . | . | 7
COc1cc(C2(c3ccc(O)c(OC)c3)C(=O)Nc3c(Br)cc(Br)cc32)ccc1O | 0 | -19 | 6 | -11 | 19 | -48*
CCn1cc(C(=O)NC(C)C)c(=O)c2cc(F)c(N3CCN(C(=O)c4ccco4)CC3)cc21 | 0 | 56 | -18 | -13 | -56 | -57
COc1cccc(/C=C2\Sc3ccc(C(=O)NCc4cccnc4)cc3N(C)C2=O)c1 | 0 | . | -13 | -10 | . | -20
COc1ccc(/C=C/C(=O)Nc2ccccc2C(=O)O)cc1 | 0 | -22 | 4 | -5 | 22 | -36*
COC(=O)c1ccc(S(=O)(=O)N2CCN(C)CC2)n1C | 0 | -2 | 2 | 1 | 2 | 16

Screening data (PubChem)
